# GAA850 FXN act = increases GAA850 frataxin promoter reporter activity; HEK293 lucGAA850 FXN promoter luciferase reporter, 24 h; percent of 10 µM SAHA response; activation, % at 6 µM; hit rate 0.56% among 360,000; AID 540364;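 active = activation above the average of all compounds screened plus 3 SD, cutoff fixed separately per campaign, cut at about 7.5% in these data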
# SR-BI DiI inh = blocks mouse SR-BI lipid uptake from DiI-HDL; inhibition, % at 12.5 µM; AID 488896; Q61009; ldlA[mSR-BI] CHO cells, DiI-HDL uptake fluorescence, 3 h; hit rate 0.96% among 320,000;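 active = mean replicate inhibition of at least 70% and a set share of replicates each scoring 70 or more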
# AHR activator = human AHR activation | P35869 | AHR-responsive luciferase reporter cells, luminescence | activation, % at 5 µM | hit rate 2.5% among 320,000 | AID 2796; in the data active = activation above about 47%
# SR-BI DiI-HDL act = activators of SR-BI mediated HDL lipid uptake. AID 504775. hit rate 0.096% among 320,000. CHO ldlA[mSR-BI] cells, DiI-HDL uptake fluorescence, 3 h; 100 = double the neutral-control signal. activation, % at 12.5 µM;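 active = mean replicate activation of at least 60% and every replicate at or above 60%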
#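 Material: SR-BI-overexpressing, LDLR-lacking CHO cells | Dosing: Single compound concentration, delivered by pin transfer | Probe or stimulus: Labelled HDL, 10 µg/mL | Signal: Bottom-read cell fluorescence after medium removal, ex 550/em 595 nm | Schedule: 3 h, 37 °C | Evaluation: HDL uptake via cellular fluorescence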
# GASC-1 inh = inhibitors of human GASC-1 (JMJD2C) demethylase. Q9H3R0. GST-JMJD2C(1-420) H3K9me3 demethylation, DELFIA europium. inhibition, % at 2.35 µM. hit rate 0.069% among 330,000. AID 2099;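 active = more than half of a compound's replicate wells show inhibition beyond 50%, single wells judged on their own value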;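 also: signal counts dimethyl H3K9 product captured on neutravidin plate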
# Target sequence (Q9H3R0 1-420 limits assumed): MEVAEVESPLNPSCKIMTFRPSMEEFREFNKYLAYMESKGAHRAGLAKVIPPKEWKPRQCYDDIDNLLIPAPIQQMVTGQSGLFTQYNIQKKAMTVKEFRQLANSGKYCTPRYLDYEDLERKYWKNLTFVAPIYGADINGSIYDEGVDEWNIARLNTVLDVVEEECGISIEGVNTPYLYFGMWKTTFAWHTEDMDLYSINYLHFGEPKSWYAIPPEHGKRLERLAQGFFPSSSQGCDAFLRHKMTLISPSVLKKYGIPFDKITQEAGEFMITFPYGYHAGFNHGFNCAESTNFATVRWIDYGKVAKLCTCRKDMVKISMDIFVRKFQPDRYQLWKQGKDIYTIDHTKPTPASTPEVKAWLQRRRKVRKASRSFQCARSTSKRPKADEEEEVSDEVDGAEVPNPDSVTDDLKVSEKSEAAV
# Numbers stand for hits; – = inactive; · = no result shown. In the library only some 3.7% were active in any assay of this set; here they are far more common.
SMILES,GAA850 FXN act,SR-BI DiI inh,AHR activator,SR-BI DiI-HDL act,GASC-1 inh
COc1cccc(C(=O)Cn2c(NCCO)nc3ccccc32)c1,–,–,–,–,–
CN(C(=O)COc1ccccc1)c1nc(-c2ccc(F)cc2)cs1,–,–,–,–,–
CCc1nnc(NC(=O)c2ccc3ccccc3n2)s1,–,·,–,·,–
O=C(c1cnn2c(C(F)(F)F)cc(-c3ccco3)nc12)N1CCc2ccccc2C1,–,82.9,–,–,–
NNc1ccc(Cl)nn1,–,·,69,·,–
COc1cc(/C=N/NC(=O)c2ccncc2)ccc1OCCN1CCCCC1,–,–,–,–,–
c1ccc(-c2cc3c(nn2)CCc2nonc2-3)cc1,–,–,57.2,–,–
CCOC(=O)C(CC)n1cnc2c(nnn2-c2ccccc2)c1=O (configuration not stated),–,–,–,–,–
COc1cc2sc(-c3ccc(S(C)(=O)=O)cc3)c(-c3ccc4c(c3)OCO4)c2cc1OC,–,82.7,–,–,–
CCOc1cc(/C=C/c2ccc3cccc([N+](=O)[O-])c3n2)ccc1O,–,81,–,–,–
Cc1ccc(S(=O)(=O)C2(C(=O)NCc3ccc4c(c3)OCO4)CC2)cc1,–,–,–,–,–
COc1ccc(CCNc2cc(C)nc3c(-c4ccc(Cl)cc4)cnn23)cc1OC,–,–,69,–,–
CC(=O)N(/N=C/c1cccc(C)c1)c1nc(-c2ccc(Br)cc2)cs1,–,–,78.3,–,–
COc1cc(NC(=O)C2=C(N3CCOCC3)/C(=C/c3ccc(Cl)cc3)CC2)cc(OC)c1OC,–,74,–,–,–
CCN1C(=O)/C(=C2/Sc3ccccc3N2CC)SC1=S,–,–,–,–,–
Cc1c(/C=N/NC(=O)c2cc(=O)[nH]c(=O)[nH]2)c2ccccn2c1C(=O)c1ccccc1,–,–,–,–,–
COc1ccc(C(C[N+](=O)[O-])c2c(C)[nH]c3ccccc23)cc1OC (configuration not stated),–,–,60.0,–,–
ClCCn1c(CCl)nc2ccc(Cl)cc21,–,·,·,·,·
COc1ccc(C(=O)Nc2ccccc2C(=O)Nc2cc(C)ccn2)cc1,–,–,56,–,–
CCOc1ccc(-n2cnc3sc(C)c(C)c3c2=O)cc1,–,71,–,–,–
COc1cccc(-c2noc(-c3ccoc3C)n2)c1,–,–,69,–,–
COc1cc(C(=O)Nc2sc3c(c2C#N)CCN(C(C)=O)C3)cc(OC)c1OC,–,78.5,–,–,–
Cc1cc(N)ccc1-n1c(C)ccc1C,–,–,110,–,–
Cc1ccc(-n2c(C)cc(C3=NNC(=NC4CC4)SC3)c2C)cc1C,–,–,51,–,–
O=c1oc2ccccc2cc1-c1nc2c(s1)CCCC2,–,–,94.8,–,–
SMILES,GAA850 FXN act,SR-BI DiI inh,AHR activator,SR-BI DiI-HDL act,GASC-1 inh
COCC1CCCCN1C(=O)c1cccc(OC2CCN(S(C)(=O)=O)CC2)c1 (configuration not stated),–,–,–,–,–
Nn1c(-c2ccccn2)nnc1-c1ccccn1,–,–,–,–,–
O=c1cc(/C=C/c2c(F)cccc2Cl)[nH]c2ccccc12,–,–,61.0,–,–
CC(=O)Nc1ccccc1Oc1ccccc1,–,–,–,–,–
Cc1ccc(SCc2nc(N)nc(Nc3ccccc3C)n2)c(C)c1,–,–,–,–,–
O=C(C#Cc1ccccc1)c1ccc([N+](=O)[O-])cc1,12.9,–,·,–,–
O=C(NCC1CCCO1)c1cc(S(=O)(=O)Nc2ccc(Br)cc2)ccc1Cl (configuration not stated),–,–,–,–,–
COc1cccc(CN(C)C(=O)COc2ccc(C(=O)c3ccc(Cl)cc3)cc2)c1OC,–,·,–,·,–
Cc1ccc(C(=O)c2sc3nsc(C)c3c2N)cc1,–,–,64.4,–,–
Cc1cc2nn(-c3ccccc3)nc2cc1NC(=O)c1cccs1,–,·,68,·,–
CCOC(=O)C(=N/O)/C(C)=N/NC(=O)C(=O)Nc1cc(Cl)ccc1Cl,–,80.8,–,–,–
COc1ccc(OC)c(-c2cc(C(=O)Nc3c(C)nn(Cc4ccc(Cl)cc4)c3C)no2)c1,–,78,–,–,–
COc1ccc2sc(-c3ccc(S(C)(=O)=O)cc3)c(-c3ccc4c(c3)OCCO4)c2c1,–,–,–,–,–
COc1cccc(-c2cc(C(=O)NCc3ccco3)no2)c1,–,–,–,–,–
CCOc1ccccc1CSc1nc2ccccc2[nH]1,–,–,54,–,–
OCCN(CCO)Cc1ccc(Br)cc1,–,–,63.2,–,–
Fc1ccccc1-c1nc(NC2CCCC2)c2ccccc2n1,–,–,–,–,–
CCOc1cc(/C=C2\SC(N)=NC2=O)ccc1O,–,–,–,–,–
COC(=O)c1ccc(C2N=C(c3cccs3)CC(c3ccccc3O)N2)cc1 (configuration not stated),–,75,–,–,–
CC(=O)n1c2ccccc2c2nc3ccccc3nc21,–,–,–,–,–
COc1ccccc1CNC(=O)C(=O)Nc1ccc(C(=O)N2CCC(C)CC2)cc1,–,–,–,–,–
O=C(c1cc2nc(-c3ccc(F)cc3)cc(C(F)(F)F)n2n1)N1CCCCC1c1cccnc1 (configuration not stated),–,82,–,–,–
O=C(Nc1ccc(Cl)cc1)c1csc(-c2ccncc2)n1,–,–,54,–,–
C=CCNC(=O)c1ccccc1NC(=O)c1ccccc1SC,–,–,77,–,–
COc1cc(C(=O)Nc2cc(C)ccn2)cc(OC)c1OC,–,–,56,–,–
SMILES,GAA850 FXN act,SR-BI DiI inh,AHR activator,SR-BI DiI-HDL act,GASC-1 inh
O=C(/C=C/c1ccco1)Nc1nnc(-c2ccco2)s1,–,–,–,–,–
Cc1ccnc(Nc2nc(-c3ccc(O)cc3)cs2)c1,–,–,–,–,–
O=C(c1cnn2c(C(F)F)cc(-c3ccccc3)nc12)N1CCc2ccccc2C1,–,–,–,–,–
CCCCN1C(=O)/C(=C2/Sc3ccccc3N2C)S/C1=N\c1ncn[nH]1,–,83.3,–,–,–
CCN(CC)S(=O)(=O)c1cccc(-c2nc3n(n2)Cc2ccccc2-3)c1,–,–,–,–,–
CCC1CCc2c(sc(NC(=O)c3cnccn3)c2C(N)=O)C1 (configuration not stated),–,–,–,–,–
Cc1nn2c(N3CCCC3)cc(C(C)C)nc2c1-c1ccccc1,–,74,–,–,–
COc1ccc(-c2cc(=O)oc3cc(OCC(=O)NCC(O)c4ccccc4)ccc23)cc1 (configuration not stated),–,–,–,–,–
CN(C)/C=N/c1c(C#N)cnn1-c1ccccc1,–,–,–,–,–
O=C(O)COc1ccccc1/C=N/NC(=O)c1cc(-c2ccccc2)nc2ccccc12,–,·,–,·,–
CCCOc1ccc(Br)cc1/C=N/NC(=O)c1cc(OC)c(OC)c(OC)c1,–,75.8,–,–,–
